We go through one molecule from ChEMBL document CHEMBL4382192, “Discovery of a potent dual ALK and EGFR T790M inhibitor” (Eur J Med Chem, 2017).

Data set [1] has as its target Serine/threonine-protein kinase Chk1 (Homo sapiens) (UniProt O14757). Kind of data set: Binding affinity to wild-type human partial length CHEK1 (M1 to G289 residues) expressed in bacterial expression system assessed as residual binding level at 1 uM by Kinomescan method relative to control.
The target of data set [2] is Serine/threonine-protein kinase TAO2 (Homo sapiens) (UniProt Q9UL54). Put plainly: Binding affinity to wild-type human partial length TAOK2 (M1 to A320 residues) expressed in mammalian expression system assessed as residual binding level at 1 uM by Kinomescan method relative to control.
Data set [3] concerns the target Platelet-derived growth factor receptor beta (Homo sapiens) (UniProt P09619). Put plainly: Binding affinity to wild-type human partial length PDGFRB (V582 to Y1009 residues) expressed in bacterial expression system assessed as residual binding level at 1 uM by Kinomescan method relative to control.
In data set [4] the test system is Serine/threonine-protein kinase B-raf (Homo sapiens), P15056 [V600E]. Put plainly: Binding affinity to human partial length BRAF V600E mutant (S429 to E741 residues) expressed in mammalian expression system assessed as residual binding level at 1 uM by Kinomescan method relative to control.
Data set [5] deals with Serine/threonine-protein kinase SIK2 (Homo sapiens) (UniProt Q9H0K1). Put plainly: Binding affinity to wild-type human full length SIK2 (M1 to N926 residues) expressed in bacterial expression system assessed as residual binding level at 1 uM by Kinomescan method relative to control. An outline of the steps: (§1)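 Single-point kinome-wide KINOMEscan binding panel, test compound at 1 μM, run by the provider's standard protocol.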

Data set [6] concerns the target Tyrosine-protein kinase Fer (Homo sapiens) (UniProt P16591). Kind of data set: Binding affinity to wild-type human partial length FER (S542 to T822 residues) expressed in bacterial expression system assessed as residual binding level at 1 uM by Kinomescan method relative to control.
The nature of data set [7]: Half life in mouse at 2 mg/kg, iv. Particulars: in vivo. In kind it is ADME, organism-based.
Data set [8] concerns the target Death-associated protein kinase 1 (Homo sapiens) (UniProt P53355). Kind of data set: Binding affinity to wild-type human partial length DAPK1 (M1 to F296 residues) expressed in bacterial expression system assessed as residual binding level at 1 uM by Kinomescan method relative to control.
The target of data set [9] is cAMP-dependent protein kinase catalytic subunit alpha (Homo sapiens) (UniProt P17612). Kind of data set: Binding affinity to wild-type human partial length PKAC-alpha (G10 to F351 residues) expressed in bacterial expression system assessed as residual binding level at 1 uM by Kinomescan method relative to control.
Data set [10] has as its target Mitogen-activated protein kinase kinase kinase 10 (Homo sapiens) (UniProt Q02779). Kind of data set: Binding affinity to wild-type human partial length MLK2 (V52 to W380 residues) expressed in bacterial expression system assessed as residual binding level at 1 uM by Kinomescan method relative to control.
For data set [11], the system named is Epidermal growth factor receptor (Homo sapiens), P00533 [UNDEFINED MUTATION]. Put plainly: Binding affinity to human partial length EGFR L747-T751del/Sins mutant expressed in bacterial expression system assessed as residual binding level at 1 uM by Kinomescan method relative to control. The method in brief: (§2)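 Kinome-wide selectivity panel run by the KINOMEscan method, with the test compound at a single concentration of 1 μM. Wild-type and mutant kinases were profiled in the same screen.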

The target of data set [12] is Serine/threonine-protein kinase Nek7 (Homo sapiens) (UniProt Q8TDX7). Put plainly: Binding affinity to wild-type human full length NEK7 (M1 to S302 residues) expressed in bacterial expression system assessed as residual binding level at 1 uM by Kinomescan method relative to control. The method in brief: as §1
In data set [13] the target is Tyrosine-protein kinase Lck (Homo sapiens) (UniProt P06239). Kind of data set: Binding affinity to wild-type human partial length LCK (R207 to P509 residues) expressed in bacterial expression system assessed as residual binding level at 1 uM by Kinomescan method relative to control.
In data set [14] the target is Serine/threonine-protein kinase pim-1 (Homo sapiens) (UniProt P11309). Kind of data set: Binding affinity to wild-type human partial length PIM1 (A15 to K313 residues) expressed in bacterial expression system assessed as residual binding level at 1 uM by Kinomescan method relative to control.
The target in data set [15] is Mitogen-activated protein kinase 3 (Homo sapiens) (UniProt P27361). Kind of data set: Binding affinity to wild-type human full length ERK1 (M1 to P379 residues) expressed in bacterial expression system assessed as residual binding level at 1 uM by Kinomescan method relative to control. An outline of the steps:
as §1

The target in data set [16] is Interleukin-1 receptor-associated kinase 1 (Homo sapiens) (UniProt P51617). Put plainly: Binding affinity to wild-type human partial length IRAK1 (R194 to S712 residues) expressed in mammalian expression system assessed as residual binding level at 1 uM by Kinomescan method relative to control.
The test system of data set [17] is Mast/stem cell growth factor receptor Kit (Homo sapiens), P10721 [UNDEFINED MUTATION]. Kind of data set: Binding affinity to human partial length KIT V559D/V654 double mutant (Y545 to D952 residues) expressed in bacterial expression system assessed as residual binding level at 1 uM by Kinomescan method relative to control. An outline of the steps:
as §2

Data set [18] addresses Serine/threonine-protein kinase 36 (Homo sapiens) (UniProt Q9NRP7). Kind of data set: Binding affinity to wild-type human partial length STK36 (M1 to T271 residues) expressed in bacterial expression system assessed as residual binding level at 1 uM by Kinomescan method relative to control.
In data set [19] the target is Cyclin-dependent kinase 8 (Homo sapiens) (UniProt P49336). Kind of data set: Binding affinity to wild-type human partial length CDK8 (M1 to T360 residues) expressed in bacterial expression system assessed as residual binding level at 1 uM by Kinomescan method relative to control.
The target in data set [20] is Ribosomal protein S6 kinase alpha-1 (Homo sapiens) (UniProt Q15418). Put plainly: Binding affinity to wild-type human partial length C-terminal RSK1 kinase domain 2 (P360 to L681 residues) expressed in bacterial expression system assessed as residual binding level at 1 uM by Kinomescan method relative to control.
Data set [21] has as its target Megakaryocyte-associated tyrosine-protein kinase (Homo sapiens) (UniProt P42679). Put plainly: Binding affinity to wild-type human full length CTK (M43 to P508 residues) expressed in mammalian expression system assessed as residual binding level at 1 uM by Kinomescan method relative to control.
Data set [22] deals with ALK tyrosine kinase receptor (Homo sapiens), Q9UM73 [L1196M]. Kind of data set: Binding affinity to wild-type human partial length ALK L1196M mutant (I1088 to E1409 residues) expressed in mammalian expression system assessed as residual binding level at 1 uM by Kinomescan method relative to control.
In data set [23] the test system is Tyrosine-protein kinase ABL1 (Homo sapiens), P00519 [F317I]. Put plainly: Binding affinity to human phosphorylated ABL1 F317I mutant (S229 to K512 residues) expressed in mammalian expression system assessed as residual binding level at 1 uM by Kinomescan method relative to control. The method in brief:
as §2

Data set [24] deals with Serine/threonine-protein kinase Chk2 (Homo sapiens) (UniProt O96017). Kind of data set: Binding affinity to wild-type human partial length CHEK2 (S253 to E574 residues) expressed in bacterial expression system assessed as residual binding level at 1 uM by Kinomescan method relative to control.

SMILES strings stand for the structures.

As to `C=CC(=O)Nc1cc(Nc2ncc(Cl)c(Nc3ccccc3S(=O)(=O)C(C)C)n2)c(OC)cc1N(C)CCN(C)C`, the Activity in data set [1] is 99%; in data set [2], 52%; in [3], 43%; in [4], 88%; in data set [5], 38%; in data set [6], 0%. Further, the Activity amounted to 59% in [8]; 100% in data set [9]; 80% in [10]; 0.45% in data set [11]; 72% in data set [12]; 14% in data set [13]. For the same molecule, the Activity is 83% in data set [14]; 77% in [15]; 21% in data set [16]; 57% in data set [17]; 88% in data set [18]; 90% in data set [19]. Also, the Activity in data set [20] was 44%; in [21] it was 98%; in data set [22], 0%; in [23], 2.8%; in data set [24], 0.35%. In data set [7], the half-life (commonly the time in which the quantity being followed falls by half) is 1.25 h.
